Screening results as filed in PubChem BioAssay.
Hits are enriched below; roughly 2.5% of the tested compounds scored in any of these assays.
NadD block: inhibitors of S. aureus NadD, primary screen, biochemical, colorimetric, uHTS; hit rate 0.78% among 360,000; purified NadD enzyme, colorimetric absorbance read-out; inhibition, % at 20 µM; in the data active = inhibition above about 26%
NR2E3 ag-1: inhibitors of NR2E3-RetCOR corepressor binding, primary screen, NR2E3 agonist project, biochemical, TR-FRET, GST-NR2E3, biotin-RetCOR; hit rate 0.12% among 320,000; 1536-well; inhibition of corepressor binding, % at 4.78 µM; Photoreceptor-specific nuclear receptor (Homo sapiens), Q9Y5X4;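 active = percent inhibition above the cutoff of mean plus 3 SD of all tested compounds, set per screening campaign, cut at about 20% in these data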
Target sequence (Q9Y5X4 whole entry, looked up): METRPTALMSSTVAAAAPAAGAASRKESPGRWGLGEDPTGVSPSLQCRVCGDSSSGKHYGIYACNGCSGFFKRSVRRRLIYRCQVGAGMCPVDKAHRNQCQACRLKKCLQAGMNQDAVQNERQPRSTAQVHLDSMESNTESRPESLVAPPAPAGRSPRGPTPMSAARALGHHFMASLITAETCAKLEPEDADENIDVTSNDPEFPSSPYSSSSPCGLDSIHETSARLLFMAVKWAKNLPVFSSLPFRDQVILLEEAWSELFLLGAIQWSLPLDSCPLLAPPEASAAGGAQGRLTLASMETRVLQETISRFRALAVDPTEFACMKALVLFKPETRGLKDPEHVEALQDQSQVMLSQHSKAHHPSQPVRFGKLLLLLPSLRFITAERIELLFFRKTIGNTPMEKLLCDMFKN
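Test system: GST-NR2E3 and biotin-RetCOR proteins | Quantity: 1.35 nM GST-tagged NR2E3 final | Medium: Tris pH 7.5 | Also added: 7 nM biotin-RetCOR | Dosing: Compound at 4.8 µM, single dose | Timing: 5 h at 4 °C | Detection: Time-resolved FRET | Read-out basis: Percent inhibition | Benchmarks: Biotin wells as high control, 0.6% DMSO wells as low control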
GalR3 antag: GalR3 antagonists in HEK293 cells, primary screen, cell-based, fluorescence readout. hit rate 0.44% among 360,000. HEK293 GalR3-CNG cAMP membrane potential fluorescence; galR3 body fused to GalR1 C-terminus. inhibition, % at 3 µM. Galanin receptor type 3 (Homo sapiens), O60755;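 active = inhibition above the screen-wide average plus 3 SD, cut at about 13% in these data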;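 note: forskolin and galanin both at EC90 stimulate the cells; cAMP rise reported by CNG channel membrane potential dye signal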
Target sequence (O60755 1-299 limits assumed): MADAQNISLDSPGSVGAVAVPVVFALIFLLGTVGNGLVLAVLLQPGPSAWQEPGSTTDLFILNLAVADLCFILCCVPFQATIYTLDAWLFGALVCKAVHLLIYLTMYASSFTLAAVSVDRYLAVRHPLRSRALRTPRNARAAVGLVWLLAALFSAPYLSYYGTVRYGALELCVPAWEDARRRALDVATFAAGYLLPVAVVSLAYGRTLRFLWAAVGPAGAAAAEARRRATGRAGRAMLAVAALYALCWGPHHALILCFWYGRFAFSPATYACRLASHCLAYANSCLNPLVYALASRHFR
MsrA act: bovine MsrA enzyme activators, primary screen, biochemical, absorbance, HTS; hit rate 0.3% among 360,000; Methionine sulfoxide reductase A (Bos taurus); activation, % at 10.6 µM; purified bovine MsrA, absorbance read-out; AID 602163, 2012; in the data active = activation above about 7.5%
MsrA inh: bovine MsrA enzyme inhibitors, primary screen, biochemical, absorbance, HTS; hit rate 0.75% among 360,000; purified bovine MsrA, absorbance read-out; Methionine sulfoxide reductase A (Bos taurus); inhibition, % at 15.5 µM; AID 651718, 2012; in the data active = inhibition above about 4.5%
NR2E3 ag-2: NR2E3 agonists in two-hybrid cells, primary screen, cell-based, luminescence, CHO-S, Gal4-NCOR/VP16-NR2E3. Photoreceptor-specific nuclear receptor (Homo sapiens), Q9Y5X4. luciferase. inhibition of corepressor binding, % at 3.98 µM. hit rate 0.35% among 360,000;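 active = inhibition above the mean of all tested compounds plus 3 SD, cut at about 70% in these data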;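 note: higher means lower luciferase signal from less NR2E3 corepressor binding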
MsrA activ conf: bovine MsrA activators, retest, confirmation, biochemical, absorbance, HTS | AID 602270, 2012 | purified bovine MsrA, absorbance read-out | hit rate 12% among 1,000 | shares compounds with MsrA act | activation, % at 10.6 µM; in the data active = activation above about 4%;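 note: enzyme coupled to thioredoxin and thioredoxin reductase with NADPH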
NR2E3 ag confirm: NR2E3 agonist confirmation in cells, cell-based, luminescence, CHO-S two-hybrid. shares compounds with NR2E3 ag-2. CHO-S mammalian two-hybrid NR2E3-NCOR, luciferase luminescence. inhibition, % at 3.98 µM. hit rate 51% among 2,300;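 active = average inhibition above a cutoff equal to the mean inhibition of all tested compounds plus one SD, cut at about 70% in these data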
GAL4-VP16 luc: GAL4-VP16 reporter modulators, confirmation, counter-screen for NR2E3 agonist project, cell-based, luminescence, CHO-S, high throughput. shares compounds with NR2E3 ag-2. CHO-S GAL4-VP16 luciferase reporter. inhibition, % at 3.98 µM. hit rate 29% among 2,300. AID 624379, 2012;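 active = mean inhibition above a cutoff equal to the average over all tested compounds plus one standard deviation, cut at about 70% in these data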;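 note: luciferase from a UAS reporter driven by GAL4-VP16 transactivation; higher means less reporter light so more repression of VP16 activity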
Of the large screens only hits and unclear results are named; the others gave an inactive call (follow-up assays come after a bar, where shown).

C[C@H]1CCC/C=C/[C@@H]2C[C@H](O)C[C@H]2[C@@H](O)/C=C/C(=O)O1	NR2E3 ag-2 86 (no result: NR2E3 ag-1) | NR2E3 ag confirm 98 | GAL4-VP16 luc inactive
C=CCOC(=O)N1Cc2ccccc2-n2nncc2C1	none (no result: NR2E3 ag-1)
CCn1c(=O)n(CC)c2cc([N+](=O)[O-])c(N3CCNCC3)cc21	none
COc1ccc(C(O)c2cc(OC)ccc2OP(=O)(N(C)C)N(C)C)cc1 (centres undefined)	none
CCCCNC(=S)N1CCn2cccc2C1c1cccnc1 (centres undefined)	none
CCOC(=O)c1c(C)n(C(C)C)c2ccc(OC)cc12	none
O=C1NC2C(=CC(O)C(O)C2O)c2cc3c(cc21)OCO3 (centres undefined)	NR2E3 ag-2 100 (no result: NR2E3 ag-1) | NR2E3 ag confirm 100 | GAL4-VP16 luc 97
COc1cccc(C(c2nnnn2-c2ccc3c(c2)OCCO3)N2CCC(n3c(=O)[nH]c4ccccc43)CC2)c1OC (centres undefined)	none (no result: NR2E3 ag-1) | NR2E3 ag confirm inactive | GAL4-VP16 luc inactive
O=C1NC2C(=CC(O)C(O)C2O)c2cc3c(c(O)c21)OCO3 (centres undefined)	NR2E3 ag-2 102 (no result: NR2E3 ag-1) | NR2E3 ag confirm 100 | GAL4-VP16 luc 99
CC(=O)NC(Cc1ccc(N(CCCl)CCCl)cc1)C(=O)O (centres undefined)	none
O=C1NC2C(O)C(O)C(O)C(O)C2c2cc3c(c(O)c21)OCO3 (centres undefined)	NR2E3 ag-2 99 (no result: NR2E3 ag-1) | NR2E3 ag confirm 98 | GAL4-VP16 luc 99
O=c1[nH]c(=S)n(-c2cccc(Cl)c2)c(O)c1C=NCCN1CCNCC1	none
CN(Cc1cccc(-c2ccncc2)c1)C(=O)Oc1ccc([N+](=O)[O-])cc1	NR2E3 ag-2 90 (no result: NR2E3 ag-1, GalR3 antag, MsrA inh) | NR2E3 ag confirm 81 | GAL4-VP16 luc 74
CNC(=S)N1CCn2cccc2C1c1cccnc1 (centres undefined)	MsrA act 20 | MsrA activ conf inactive
CCOC(=O)C(O)(c1ccc(NC(=O)NC)cc1)C(F)(F)F (centres undefined)	none
CC1CC(C)CC(C)C(O)C(C#N)=CC=CCC(C2CCCC2C(=O)O)OC(=O)CC(O)C(C)C1 (centres undefined)	NR2E3 ag-2 102 (no result: NR2E3 ag-1) | NR2E3 ag confirm 101 | GAL4-VP16 luc 100
CCN(CCNc1ccc([N+](=O)[O-])c2cccnc12)S(=O)(=O)c1ccccc1	none
CCN(CC)C(=O)c1ccc(NC(=O)c2cccc(S(=O)(=O)N3CCN(Cc4ccccc4)CC3)c2)cc1	none | NR2E3 ag confirm inactive | GAL4-VP16 luc inactive
O=c1[nH]c(O)c(C=Nc2ccc(F)c(Cl)c2)c(=O)[nH]1	none
CC(C)(O)[C@@H]1[C@H]2OC(=O)[C@@H]1[C@]1(O)C[C@H]3O[C@]34C(=O)O[C@H]2[C@]14C (tested in a mixture with another compound)	none (no result: NadD block, GalR3 antag, MsrA act, MsrA inh, NR2E3 ag-2)
CCOc1ccc(N2C(=O)/C(=C/c3ccco3)C(=O)NC2=S)cc1	NadD block 87 (no result: GalR3 antag, MsrA inh)
O=C(O)c1ccc2c(c1)C1C(Cl)C(Sc3ccccc3[N+](=O)[O-])CC1C(c1cccc([N+](=O)[O-])c1)N2 (centres undefined)	NadD block 33 (no result: NR2E3 ag-1, GalR3 antag, MsrA inh)
O=c1[nH]sc2cc(F)ccc12	MsrA act 12 (no result: NR2E3 ag-1) | MsrA activ conf 10 | NR2E3 ag confirm inactive | GAL4-VP16 luc inactive
CCC(C)N1C(=O)/C(=C/c2ccc3c(c2)CCN3CCCCl)C(=O)NC1=S (centres undefined)	NadD block 40
O=P(C(c1ccc2c(c1)OCO2)N1CCOCC1)(N1CCOCC1)N1CCOCC1 (centres undefined)	MsrA act 13 | MsrA activ conf inactive
CC(=O)OCC12CC(OC(=O)CC(C)C)C(C)=CC1OC1C(O)C(OC(C)=O)C2(C)C12CO2 (centres undefined)	NR2E3 ag-2 101 (no result: NR2E3 ag-1) | NR2E3 ag confirm 100 | GAL4-VP16 luc 99
CC(=O)OC1CC2(O)C3CCC4CC(O)CCC4(C)C3CCC2(C)C1C1=CC(=O)OC1 (centres undefined)	GalR3 antag 21 (no result: NR2E3 ag-1)
CSCCC(c1nnnn1-c1ccc2c(c1)OCCO2)N1CCC(n2c(=O)[nH]c3ccccc32)CC1 (centres undefined)	none (no result: NR2E3 ag-1) | NR2E3 ag confirm inactive | GAL4-VP16 luc inactive
O=C1NC(=S)NC(=O)C12C(c1ccccc1)NC(=S)NC2c1ccccc1 (centres undefined)	none
COC(=O)C1=C(c2ccc(OC)c(OC)c2)C[C@@H]2CC[C@H]1N2C(=O)NCCNC(C)=O	none
CN(C(=O)c1ccc(Cl)nc1)C1(c2ccccc2Cl)CCCCC1=O (centres undefined)	none
COC(=O)C1=C(c2ccc(F)cc2OCc2ccccc2)C[C@@H]2CC[C@H]1N2C(=O)NCC1CC1	MsrA act 8.4 | MsrA activ conf inactive
CCN1C[C@]2(CO)CC[C@H](OC)[C@@]34C2[C@H](OC)[C@@](O)(C13)[C@@]1(O)C[C@H](OC)[C@H]2C[C@@H]4[C@@H]1[C@H]2OC	none
Cc1c(NS(=O)(=O)c2ccccc2)ccc([N+](=O)[O-])c1Cl	NR2E3 ag-2 85 (no result: NR2E3 ag-1) | NR2E3 ag confirm 96 | GAL4-VP16 luc 84
CC(CCN1CC1)=NNC(=O)Nc1cccc2ccccc12	none (no result: NR2E3 ag-1)
